The results in this text go back to ChEMBL document CHEMBL4152217, “Quinonoid compounds via reactions of lawsone and 2-aminonaphthoquinone with α-bromonitroalkenes and nitroallylic acetates: Structural diversity by C-ring modification and cytotoxic evaluation against cancer cells” (Eur J Med Chem, 2018).

pIC50: −log10 of the molar value. Some results are limits rather than exact numbers.

Test [1] relates to PBMC. Put plainly: Cytotoxicity against human PBMC cells assessed as reduction in cell viability after 72 hrs by MTT assay. On the technique in general: Formazan colour is commonly taken as a measure of viable cells.
Test [2] deals with SF-295. Put plainly: Cytotoxicity against human SF295 cells assessed as reduction in cell viability after 72 hrs by MTT assay. The following applies: SF-295, 72 h.
The subject of test [3] is HL-60. Put plainly: Cytotoxicity against human HL60 cells assessed as reduction in cell viability after 72 hrs by MTT assay. It counts as functional, cell-based. The note with it: HL-60, 72 h. The essentials:
(§1)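 MTT viability assay. Cancer lines grown in RPMI 1640 and L929 fibroblasts in DMEM, each with 10% FBS, 2 mM glutamine, penicillin/streptomycin, 37 °C, 5% CO2. PBMC were taken from healthy donors by density-gradient centrifugation, kept in RPMI with 20% FBS and stimulated with 2% phytohemagglutinin. Cells were exposed 72 h (0.01–27.32 µM). MTT 0.5 mg/mL for 3 h, absorbance read at 550 nm. IC50 with 95% CI from nonlinear regression; triplicate, ≥3 independent experiments.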

The test system of test [4] is L929. Put plainly: Cytotoxicity against mouse L929 cells assessed as reduction in cell viability after 72 hrs by MTT assay. The following applies: L929, 72 h. Format: cell-based. The method, boiled down: as §1
Test [5] relates to Jurkat. The test is described as follows: Cytotoxicity against human Jurkat cell viability after 72 hrs by MTT assay.
In test [6] the test system is HCT-116. The test is described as follows: Cytotoxicity against human HCT116 cells assessed as reduction in cell viability after 72 hrs by MTT assay. Format: functional, cell-based. The following applies: HCT-116, 72 h. The essentials: as §1
Test [7] has as its system NCI-H460. The test is described as follows: Cytotoxicity against human NCI-H460 cells assessed as reduction in cell viability after 72 hrs by MTT assay. The following applies: NCI-H460, 72 h.
For test [8], the system named is OVCAR-8. The test is described as follows: Cytotoxicity against human OVCAR8 cells assessed as reduction in cell viability after 72 hrs by MTT assay. The following applies: OVCAR-8, 72 h.
The test system of test [9] is MX1. The test is described as follows: Cytotoxicity against human MX1 cells assessed as reduction in cell viability after 72 hrs by MTT assay. The following applies: MX1, 72 h.
The test system of test [10] is PC-3. Put plainly: Cytotoxicity against human PC3 cells assessed as reduction in cell viability after 72 hrs by MTT assay. Format: functional, cell-based. The note with it: PC-3, 72 h. The essentials:
as §1

As for `O=C1c2ccccc2C(=O)c2c(-c3cccs3)coc21`, the pIC50 was below 4.75 in [1]; 5.30 in [2]; 5.48 in [3]; below 4.75 in test [4]; 5.38 in test [5]; 5.29 in test [6]. In addition, the pIC50 is 5.25 in [7], 5.27 in [8], 5.31 in test [9] and 5.31 in test [10].

On to `O=C1c2ccccc2C(=O)c2c(-c3ccc(Br)cc3)coc21`, for which the pIC50 in [1] is below 4.85; in [2], 5.46; in test [3], 5.58; in test [4], below 4.85; in test [5], 5.56; in test [6] it was 5.27. For the same compound, the pIC50 was 5.31 in test [7], 5.53 in test [8], 5.49 in test [9] and 5.58 in [10].

Take `COc1ccc(-c2coc3c2C(=O)c2ccccc2C3=O)cc1OC`: the pIC50 in [1] is below 4.83; in [2] it was 5.43; in [3], 5.47; in test [4] it was below 4.83; in test [5], 5.43; in test [6], 5.28. Besides, the pIC50 in test [7] is 5.39; in test [8], 5.33; in [9] it was 5.30; in test [10], 5.41.

`O=C1c2ccccc2C(=O)c2c(-c3cccc4ccccc34)coc21`: the pIC50 was below 4.81 in test [1]; 5.35 in [2]; 5.63 in test [3]; 4.89 in [4]; 5.68 in test [5]; 5.21 in [6]. The pIC50 was 5.42 in [7], 5.41 in test [8], 5.48 in test [9] and 5.74 in test [10].

On to `COc1ccc(-c2coc3c2C(=O)c2ccccc2C3=O)cc1`, for which the pIC50 in [1] is below 4.78; in test [2], 5.30; in test [3], 5.37; in test [4] it was below 4.78; in [5] it was 5.42; in test [6] it was 5.24. The pIC50 in test [7] is 5.20; in test [8], 5.22; in test [9], 5.25; in test [10], 5.30.

Consider `CCOC(=O)Cc1c(-c2ccc(OC)c(OC)c2)c2c(n1-c1ccc(Cl)cc1)C(=O)c1ccccc1C2=O`, for which the pIC50 in test [1], in test [2], in test [3], in test [4], in test [6] and in test [7] was below 5.02 throughout. Besides, the pIC50 in test [10] was below 5.02.

With `CCOC(=O)Cc1c(-c2cccs2)c2c(n1-c1ccccc1)C(=O)c1ccccc1C2=O`, the pIC50 in test [1] is below 4.95; in test [2] it was below 4.95; in test [3], 5.58; in [4], below 4.95; in test [6], below 4.95; in test [7], below 4.95. Moreover, the pIC50 in test [10] is below 4.95.

Take `CCOC(=O)Cc1oc2c(c1-c1cccs1)C(=O)c1ccccc1C2=O`: the pIC50 in test [1] is below 4.56; in test [2] it was below 4.56; in [3], 5.23; in test [4], below 4.56; in test [6], 4.86; in test [7] it was 5.04. Besides, the pIC50 in [10] was below 4.56.

As to `CCOC(=O)Cc1oc2c(c1-c1ccccc1)C(=O)c1ccccc1C2=O`, the pIC50 is below 4.86 in test [1]; below 4.86 in test [2]; 5.08 in test [3]; below 4.86 in test [4]; 4.90 in test [6]; 5.05 in test [7]. Besides, in test [10], the pIC50 was below 4.86.

Consider `CCOC(=O)Cc1c(-c2ccc(C)cc2)c2c(n1-c1ccc(OC)cc1)C(=O)c1ccccc1C2=O`, for which the pIC50 in test [1] was below 4.98; in [2], below 4.98; in [3], 5.47; in [4], below 4.98; in test [6] it was below 4.98; in test [7], below 4.98. In addition, in [10], the pIC50 was below 4.98.

On to `COc1ccc(-c2cn(-c3ccc(OC)cc3)c3c2C(=O)c2ccccc2C3=O)cc1`, for which the pIC50 in [1], in test [2], in [3], in test [4], in test [6] and in [7] was below 4.91 each time. For the same compound, in test [10], the pIC50 is below 4.91.

Take `Cc1ccc(-c2cn(-c3ccc(Br)cc3)c3c2C(=O)c2ccccc2C3=O)cc1`: the pIC50 in [1], in test [2], in test [3], in [4], in test [6] and in test [7] was below 4.92 each time. The negative logarithm of the IC50 (pIC50) in test [10] was below 4.92.

On to `CCOC(=O)Cc1oc2c(c1-c1ccco1)C(=O)c1ccccc1C2=O`, for which the pIC50 in test [1], in [2], in test [3], in test [4], in test [6] and in test [7] was below 4.85 in each case. Further, the pIC50 in test [10] is below 4.85.

As to `CCOC(=O)Cc1c(-c2ccco2)c2c(n1-c1ccccc1)C(=O)c1ccccc1C2=O`, the pIC50 in [1], in test [2], in [3], in test [4], in test [6] and in [7] was below 4.93 in each case. Also, in test [10], the pIC50 is below 4.93.

In the case of `COc1ccc(-c2cn(-c3ccccc3)c3c2C(=O)c2ccccc2C3=O)cc1`, the pIC50 in test [1], in test [2], in test [3], in [4], in test [6] and in [7] was below 4.89 throughout. In [10], the pIC50 is below 4.89.

For the compound `CCOC(=O)Cc1oc2c(c1/C=C/c1ccccc1)C(=O)c1ccccc1C2=O`, the pIC50 was below 4.89 in test [1]; below 4.89 in test [2]; 4.97 in test [3]; below 4.89 in test [4]; below 4.89 in [6]; below 4.89 in test [7]. Also, the pIC50 in test [10] is below 4.89.

For the compound `CCOC(=O)Cc1c(-c2ccc(Cl)cc2)c2c(n1-c1ccc(OC)cc1)C(=O)c1ccccc1C2=O`, the pIC50 in test [1], in [2], in test [3], in test [4], in [6] and in [7] was below 5.00 in each case. The pIC50 in test [10] was below 5.00.

Turning to `COc1ccc(-n2cc(-c3ccccc3)c3c2C(=O)c2ccccc2C3=O)cc1`, the pIC50 in [1], in [2], in [3], in [4], in [6] and in [7] was below 4.88 in each case. Also, in test [10], the pIC50 was below 4.88.

For the compound `CCOC(=O)Cc1c(-c2ccc(C)cc2)c2c(n1-c1ccc(C)cc1)C(=O)c1ccccc1C2=O`, the pIC50 in test [1], in test [2], in test [3], in test [4], in [6] and in test [7] was below 4.97 in each case. In addition, in test [10], the pIC50 is below 4.97.

With `CCOC(=O)Cc1oc2c(c1-c1cc(OC)c(OC)c(OC)c1)C(=O)c1ccccc1C2=O`, the pIC50 in [1] was below 4.95; in test [2] it was 4.99; in test [3], 5.40; in [4] it was below 4.95; in test [6], below 4.95; in test [7] it was below 4.95. For the same compound, in [10], the pIC50 was 5.06.

With `COc1ccc(-n2cc(-c3ccc(F)cc3)c3c2C(=O)c2ccccc2C3=O)cc1`, the pIC50 in [1], in test [2], in test [3], in [4], in [6] and in [7] was below 4.90 each time. Moreover, the pIC50 in [10] is below 4.90.

As to `CCOC(=O)Cc1c(-c2ccc(OC)c(OC)c2)c2c(n1-c1cccc(Br)c1)C(=O)c1ccccc1C2=O`, the pIC50 in test [1], in test [2], in test [3], in [4], in test [6] and in [7] was below 5.06 in each case. Further, the pIC50 in test [10] was below 5.06.

Consider `CCOC(=O)Cc1c(-c2cc(OC)c(OC)c(OC)c2)c2c(n1-c1cccc(Br)c1)C(=O)c1ccccc1C2=O`, for which the pIC50 in test [1], in test [2], in test [3], in test [4], in test [6] and in [7] was below 5.08 throughout. For the same compound, the pIC50 in test [10] was below 5.08.

For the compound `Cc1ccc(-c2cn(-c3ccc(C)cc3)c3c2C(=O)c2ccccc2C3=O)cc1`, the pIC50 in [1], in test [2], in test [3], in [4], in [6] and in test [7] was below 4.95 in each case. Besides, the pIC50 in test [10] is below 4.95.

`CCOC(=O)Cc1oc2c(c1-c1ccc(Cl)cc1)C(=O)c1ccccc1C2=O`: the pIC50 was below 4.90 in test [1]; below 4.90 in [2]; 4.99 in test [3]; below 4.90 in test [4]; below 4.90 in [6]; below 4.90 in test [7]. Moreover, the pIC50 in test [10] was below 4.90.

By pIC50 is commonly meant the IC50 on a negative log10 scale, so that one unit is a factor of ten.
